Screening results (PubChem)
T cruzi intra: inhibitors of intracellular Trypanosoma cruzi; hit rate 4.9% among 22,000; activity score (inhibition), % at 5.01 µM; intracellular Trypanosoma cruzi in host cells, plate reader; in the data active = activity score above about 55%;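 also: parasites and compound incubated about four days before reading; 0% = median of neutral control wells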
A1 apoptosis 2: blocks A1, raising caspase activity | MEF A1-2A-BIM cells, caspase-Glo luminescence, 3 h; percent of clofoctol response, DMSO zero | caspase activation, % (no concentration beside the values) | 24,000 tested, under 10 active; in the data active = caspase activation above about 5.9%
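system = A1-2A-BIM-expressing MEF cells | quantity = 2500 MEF cells/well | dosing = 50 nL compound per well, pinned | schedule = overnight cell settling, then 3 h compound exposure, 37 °C | signal = luminescence from DEVD-luciferin Caspase-Glo reagent, 1:1 in 50 mM HEPES, 1 h RT | read-out = Caspase-3/7 activation, seen as rise in luminescence signal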
INS-1E rescue: rescue of cytokine-induced death in INS-1E beta cells. hit rate 0.1% among 20,000. AID 488910. INS-1E cytokine-induced death, ATP luminescence, 48 h; normalised: neutral wells 0, positive control 100. protection from cytokine-induced ATP loss, % at 10 µM;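 active = mean replicate protection from cytokine-induced ATP loss at least 50% and at least 75% of replicates each reaching 50%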
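Assay system – rat INS-1E insulinoma cell line · Quantity – 8000 cells per well · Buffer or medium – RPMI without phenol red, 5% FBS · Schedule – 48 h co-treatment, 10 min post-lysis read · Technique – luminescent ATP assay (CellTiter-Glo)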
* marks the source's active call; other numbers are inactive results; u = inconclusive; x = no result given. This is one part of a sample in which hits are shown more often than they occur.

SMILES	T cruzi intra	A1 apoptosis 2	INS-1E rescue
COc1ccc(S(=O)(=O)Nc2ccc3c(c2)C(=O)N([C@H](C)CO)C[C@@H](C)[C@H](CN(C)Cc2ccc(C(F)(F)F)cc2)O3)cc1	5	0	x
C[C@H]1CN([C@@H](C)CO)C(=O)c2cccc(NC(=O)NC3CCCCC3)c2O[C@H]1CN(C)Cc1ccc(C(=O)Nc2ccccc2N)cc1	60*	x	-19
C[C@H](CO)N1C[C@H](C)[C@H](CN(C)Cc2ccc3c(c2)OCO3)Oc2ncc(-c3cccc(F)c3)cc2C1=O	25	0	-21
COc1ccc(Br)cc1/C=N/NC(=O)c1ccccc1O	-20	0	-1
C[C@H]1CN([C@@H](C)CO)C(=O)c2cc(NC(=O)NC3CCCCC3)ccc2O[C@H]1CN(C)Cc1ccc2c(c1)OCO2	58*	0	5
C[C@H](CO)N1C[C@H](C)[C@H](CN(C)Cc2ccc(Oc3ccccc3)cc2)Oc2ccc(NC(=O)Nc3ccc(C(F)(F)F)cc3)cc2CC1=O	64*	2	-52
C[C@H]1CN([C@@H](C)CO)C(=O)c2cccc(NC(=O)c3ccncc3)c2O[C@H]1CN(C)CC1CC1	-17	0	9
C[C@@H]1CN([C@@H](C)CO)C(=O)Cc2cc(NC(=O)Nc3ccc(C(F)(F)F)cc3)ccc2O[C@H]1CN(C)Cc1ccc(C(F)(F)F)cc1	x	0	x
Cc1ccc(S(=O)(=O)Nc2ccc3c(c2)C(=O)N([C@@H](C)CO)C[C@@H](C)[C@H](CN(C)Cc2ccc(-c4ccccc4)cc2)O3)cc1	u	x	-8
O=C(N/N=C/c1ccc(-c2ccccc2)cc1)c1ccccn1	-21	x	-25
C[C@H](CO)N1C[C@H](C)[C@H](CN(C)Cc2ccc(C(F)(F)F)cc2)Oc2ccc(NS(=O)(=O)c3cccs3)cc2C1=O	58*	x	-14
C[C@H](CO)N1C[C@H](C)[C@H](CN(C)Cc2ccccc2)Oc2c(NC(=O)c3ccncc3)cccc2C1=O	81*	-1	-1
Cc1ccc(S(=O)(=O)N(C)C[C@@H]2Oc3c(NC(=O)Nc4ccc(C(F)(F)F)cc4)cccc3C(=O)N([C@H](C)CO)C[C@@H]2C)cc1	85*	-1	-69
C[C@H]1CN([C@@H](C)CO)C(=O)Cc2cc(NC(=O)Nc3ccc(F)cc3)ccc2O[C@@H]1CN(C)Cc1ccc(C(=O)Nc2ccccc2N)cc1	33	-1	6
C[C@H]1CN([C@@H](C)CO)C(=O)c2cc(NS(=O)(=O)c3cccs3)ccc2O[C@H]1CN(C)Cc1ccc(C(F)(F)F)cc1	39	0	x
O=S(=O)(NCCCO)c1ccc(Br)cc1	x	0	x
Cc1noc(C)c1S(=O)(=O)Nc1ccc2c(c1)CC(=O)N([C@@H](C)CO)C[C@@H](C)[C@H](CN(C)Cc1ccccc1)O2	x	-1	x
O=C(CCCCC(=O)N/N=C/c1ccccn1)NO	-9	x	3
C[C@H](CO)N1C[C@H](C)[C@@H](CN(C)Cc2ccncc2)Oc2ccc(NS(=O)(=O)c3cccs3)cc2C1=O	3	0	0
O=C(CCCCCCC(=O)N/N=C/c1cc(F)ccc1O)NO	x	0	x
C[C@H]1CN([C@@H](C)CO)C(=O)c2cccc(NC(=O)Nc3ccccc3)c2O[C@@H]1CN(C)Cc1ccc(C(=O)Nc2ccccc2N)cc1	74*	-1	17
Cc1cccc(CN(C)C[C@@H]2Oc3ncc(C#CCN(C)C)cc3C(=O)N([C@H](C)CO)C[C@@H]2C)c1	3	x	x
CNC[C@@H]1Oc2ncc(-c3cc4ccccc4o3)cc2C(=O)N([C@H](C)CO)C[C@@H]1C	79*	-1	x
C[C@@H]1CN([C@H](C)CO)C(=O)c2cccc(NC(=O)c3ccncc3)c2O[C@@H]1CN(C)Cc1ccc(C(=O)O)cc1	43	-1	11
O=C(CCCCCCC(=O)N/N=C/c1ccc(O)c(O)c1)NO	-8	x	16
C[C@H](CO)N1C[C@H](C)[C@H](CN(C)S(C)(=O)=O)Oc2ncc(C#Cc3ccc(C(F)(F)F)cc3)cc2C1=O	17	0	x
COc1ccc(NC(=O)Nc2ccc3c(c2)C(=O)N([C@H](C)CO)C[C@H](C)[C@@H](CN(C)Cc2ccc(C(F)(F)F)cc2)OCCCC[C@@H](C)O3)cc1	63*	1	-16
[O-]/[N+](=N\OCCBr)N1CCCC1	x	-1	x
